The source made the active and inactive calls. No cut-off for these calls is given here.
organism: Homo sapiens; test: Activation of ATP-sensitive potassium channel in human aortic smooth muscle cells assessed as membrane hyperpolarization at 10 uM by DiBAC4(3) dye-based spectrofluorimetric analysis in presence of glibenclamide
In short: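 Same DiBAC4(3) setup in HASMCs (2.5 μM dye, 1 h loading, pH 7.4, ex 488 / em 520 nm). Glibenclamide was added 10 min before the test agent. Relative fluorescence decrease expressed as % of the 100 μM LCRK maximal effect; six replicates.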

Activity | SMILES
inactive | CCc1ccc2c(c1)N(C1=CCCC1=O)CC(C)(C)S2
inactive | CC1(C)Oc2ccc(C#N)cc2[C@@H](N2CCCC2=O)[C@@H]1O [LEVCROMAKALIM]
inactive | CC1CN(C2=CCCC2=O)c2cc(C(F)(F)F)ccc2S1 (stereo not given)
inactive | CC(=O)c1ccc2c(c1)N(C1=CCCC1=O)CC(C)(C)S2

test system: Aorta; test: Vasorelaxant activity in Wistar rat endothelium-denuded aortic rings assessed as reduction of KCl-induced contraction in presence of glibenclamide; type: functional, tissue-based
In short: (§1)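 Endothelium-denuded Wistar rat aortic rings; 1 μM glibenclamide added before the 25 mM KCl contraction, then test agent added cumulatively in 3-fold increasing concentrations. Vasorelaxation expressed as % of KCl-induced tone; pIC50 from the half-reduction of tone; 5−10 experiments.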

SMILES | IC50
O=C1CCC=C1N1CCSc2ccc(C(F)(F)F)cc21 | 23400 nM
Cc1ccc2c(c1)N(C1=CCCC1=O)CC(C)(C)S2 | 19500 nM
CC1(C)CN(C2=CCCC2=O)c2ccccc2S1 | 20900 nM

The next lines start with the values.

IC50 | SMILES
6460 nM | CCc1ccc2c(c1)N(C1=CCCC1=O)CC(C)(C)S2
2510 nM | CC1(C)Oc2ccc(C#N)cc2[C@@H](N2CCCC2=O)[C@@H]1O [LEVCROMAKALIM]
8.32 nM | CC1(C)CN(C2=CCCC2=O)c2cc(C(F)(F)F)ccc2S1
708 nM | CC1CN(C2=CCCC2=O)c2cc(C(F)(F)F)ccc2S1 (stereo not given)
56.2 nM | CC(=O)c1ccc2c(c1)N(C1=CCCC1=O)CC(C)(C)S2

organism: Rattus norvegicus; test: Activation of ATP-sensitive potassium channel in Wistar rat pancreatic islets assessed as reduction in high glucose-induced insulin secretion at 80 uM after 1 hr by radioimmunoassay in presence of glibenclamide
In short: (§2)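 Islets from male Wistar rats (200−250 g), isolated by collagenase duct cannulation with density-gradient purification and cultured 24 h in RPMI (5.6 mM glucose). Ten islets per well were preincubated 30 min in KRH pH 7.4 with 2.8 mM glucose and 1% BSA, then incubated 1 h with 16.7 mM glucose ± glibenclamide 1 μM. Released insulin was measured by RIA, at least five replicas.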

Activity | SMILES
inactive | CC1=Nc2ccc(Cl)cc2S(=O)(=O)N1

test system: Aorta; test: Vasorelaxant activity in Wistar rat endothelium-denuded aortic rings assessed as reduction of KCl-induced contraction; type: functional, tissue-based
In short: (§3)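 Thoracic aortic rings from male Wistar rats (250−350 g), endothelium removed. Removal confirmed by <10% relaxation to 10 μM ACh. Rings contracted with 25 mM KCl; at plateau, test agent added cumulatively in 3-fold increasing concentrations. DMSO stocks (10 mM) diluted in water. Emax given as % of KCl tone; pIC50 is the half-reduction of tone; 5−10 experiments.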

SMILES | IC50
CC1(C)CN(C2=CCCC2=O)c2cc(N)ccc2S1 | 3980 nM
CC(=O)Nc1ccc2c(c1)N(C1=CCCC1=O)CC(C)(C)S2 | 6610 nM
O=C1CCC=C1N1CCSc2ccc(C(F)(F)F)cc21 | 537 nM
Cc1ccc2c(c1)N(C1=CCCC1=O)CC(C)(C)S2 | 933 nM
CC1(C)CN(C2=CCCC2=O)c2ccccc2S1 | 724 nM
CC(C)CN(CC(C)C)S(=O)(=O)c1ccc2c(c1)N(C1=CCCC1=O)CC(C)(C)S2 | 794 nM

Second part, the compound after the results:

IC50 | SMILES
66.1 nM | CC1(C)CSc2ccc(C(F)(F)F)cc2N1C1=CCCC1=O
155 nM | CCc1ccc2c(c1)N(C1=CCCC1=O)CC(C)(C)S2
324 nM | CC1(C)Oc2ccc(C#N)cc2[C@@H](N2CCCC2=O)[C@@H]1O [LEVCROMAKALIM]
0.0417 nM | CC1(C)CN(C2=CCCC2=O)c2cc(C(F)(F)F)ccc2S1
8.32 nM | CC1CN(C2=CCCC2=O)c2cc(C(F)(F)F)ccc2S1 (stereo not given)
1.45 nM | CC(=O)c1ccc2c(c1)N(C1=CCCC1=O)CC(C)(C)S2

test system: Aorta; test: Vasorelaxant activity in Wistar rat endothelium-denuded aortic rings assessed as reduction of KCl-induced contraction relative to control; type: functional; in short: as §3

SMILES | Emax
CC1(C)CSc2ccc(C(F)(F)F)cc2N1C1=CCCC1=O | 89%
CCc1ccc2c(c1)N(C1=CCCC1=O)CC(C)(C)S2 | 97%
CC1(C)CN(C2=CCCC2=O)c2cc(N)ccc2S1 | 96%
CC(=O)Nc1ccc2c(c1)N(C1=CCCC1=O)CC(C)(C)S2 | 97%
CC1(C)Oc2ccc(C#N)cc2[C@@H](N2CCCC2=O)[C@@H]1O [LEVCROMAKALIM] | 99%
O=C1CCC=C1N1CCSc2ccc(C(F)(F)F)cc21 | 94%
CC1(C)CN(C2=CCCC2=O)c2cc(C(F)(F)F)ccc2S1 | 92%
CC1CN(C2=CCCC2=O)c2cc(C(F)(F)F)ccc2S1 (stereo not given) | 94%
Cc1ccc2c(c1)N(C1=CCCC1=O)CC(C)(C)S2 | 89%
CC(=O)c1ccc2c(c1)N(C1=CCCC1=O)CC(C)(C)S2 | 88%
CC1(C)CN(C2=CCCC2=O)c2ccccc2S1 | 90%
CC(C)CN(CC(C)C)S(=O)(=O)c1ccc2c(c1)N(C1=CCCC1=O)CC(C)(C)S2 | 85%

organism: Rattus norvegicus; test: Activation of ATP-sensitive potassium channel in Wistar rat pancreatic islets assessed as reduction in high glucose-induced insulin secretion after 1 hr by radioimmunoassay
In short: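 Islets from male Wistar rats (200−250 g), collagenase isolation, cultured 24 h in RPMI (5.6 mM glucose). Batches of 10 islets preincubated 30 min in KRH pH 7.4 with 2.8 mM glucose and 1% BSA, then incubated 1 h with 2.8 or 16.7 mM glucose ± test agent at 1 to 1000 nM. Released insulin measured by RIA. At least five replicas.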

Activity | SMILES
inactive | CCc1ccc2c(c1)N(C1=CCCC1=O)CC(C)(C)S2
inactive | CC(=O)c1ccc2c(c1)N(C1=CCCC1=O)CC(C)(C)S2

test system: Aorta; test: Vasorelaxant activity in Wistar rat endothelium-denuded aortic rings assessed as reduction of KCl-induced contraction in presence of glibenclamide relative to control; type: functional; in short: as §1

SMILES | Emax
CCc1ccc2c(c1)N(C1=CCCC1=O)CC(C)(C)S2 | 69%
CC1(C)Oc2ccc(C#N)cc2[C@@H](N2CCCC2=O)[C@@H]1O [LEVCROMAKALIM] | 93%
O=C1CCC=C1N1CCSc2ccc(C(F)(F)F)cc21 | 64%
CC1(C)CN(C2=CCCC2=O)c2cc(C(F)(F)F)ccc2S1 | 96%
CC1CN(C2=CCCC2=O)c2cc(C(F)(F)F)ccc2S1 (stereo not given) | 63%
Cc1ccc2c(c1)N(C1=CCCC1=O)CC(C)(C)S2 | 78%
CC(=O)c1ccc2c(c1)N(C1=CCCC1=O)CC(C)(C)S2 | 77%
CC1(C)CN(C2=CCCC2=O)c2ccccc2S1 | 61%

test system: not listed separately; test: (§4) Activation of ATP-sensitive potassium channel in human aortic smooth muscle cells assessed as membrane hyperpolarization by DiBAC4(3) dye-based spectrofluorimetric analysis
In short: (§5)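 HASMCs grown in medium 231 with SMGS at 37 °C, 5% CO2, seeded on gelatin 24 h before use. Loaded 1 h with 2.5 μM DiBAC4(3) in HEPES buffer pH 7.4 at room temperature. Fluorescence read at ex 488 / em 520 nm before and after compound. Relative fluorescence decrease (Ft−F0)/F0 expressed as % of the 100 μM LCRK effect. pEC50 derived; six replicates.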

EC50 | SMILES
7410 nM | CCc1ccc2c(c1)N(C1=CCCC1=O)CC(C)(C)S2
5370 nM | CC1(C)Oc2ccc(C#N)cc2[C@@H](N2CCCC2=O)[C@@H]1O [LEVCROMAKALIM]
135 nM | CC1CN(C2=CCCC2=O)c2cc(C(F)(F)F)ccc2S1 (stereo not given)
117 nM | CC(=O)c1ccc2c(c1)N(C1=CCCC1=O)CC(C)(C)S2

organism: Homo sapiens; test: as §4; in short: as §5

Activity | SMILES
Dose-dependent effect | CCc1ccc2c(c1)N(C1=CCCC1=O)CC(C)(C)S2
Dose-dependent effect | CC1CN(C2=CCCC2=O)c2cc(C(F)(F)F)ccc2S1 (stereo not given)
Dose-dependent effect | CC(=O)c1ccc2c(c1)N(C1=CCCC1=O)CC(C)(C)S2

organism: Homo sapiens; test: Activation of ATP-sensitive potassium channel in human aortic smooth muscle cells assessed as membrane hyperpolarization at 0.1 to 100 uM by DiBAC4(3) dye-based spectrofluorimetric analysis relative to LCRK; in short: as §5

Emax | SMILES
98% | CCc1ccc2c(c1)N(C1=CCCC1=O)CC(C)(C)S2
106% | CC1CN(C2=CCCC2=O)c2cc(C(F)(F)F)ccc2S1 (stereo not given)
103% | CC(=O)c1ccc2c(c1)N(C1=CCCC1=O)CC(C)(C)S2

test system: Aorta; test: Vasorelaxant activity in Wistar rat endothelium-denuded aortic rings relative to LCRK; type: functional; in short: as §3

SMILES | Ratio
CC1CN(C2=CCCC2=O)c2cc(C(F)(F)F)ccc2S1 (stereo not given) | 10
CC(=O)c1ccc2c(c1)N(C1=CCCC1=O)CC(C)(C)S2 | 100

organism: Rattus norvegicus; test: Activation of ATP-sensitive potassium channel in Wistar rat pancreatic islets assessed as reduction in high glucose-induced insulin secretion at 80 uM after 1 hr by radioimmunoassay; in short: as §2

Activity | SMILES
Active | CC1=Nc2ccc(Cl)cc2S(=O)(=O)N1

Reference: ChEMBL document CHEMBL2380266, “1,4-Benzothiazine ATP-sensitive potassium channel openers: modifications at the C-2 and C-6 positions” (J Med Chem, 2013)
